ChEMBL document CHEMBL3085624, “Design, synthesis, and biological evaluation of novel investigational nonapeptide KISS1R agonists with testosterone-suppressive activity” (J Med Chem, 2013)
Non-standard residues stand in square brackets, D forms with d. Residues, ends and D or L forms follow the SMILES beside them. 2Nal = N[C@@H](Cc1ccc2ccccc2c1)C(=O)O; Arg(Me) = CNC(=N)NCCC[C@H](N)C(=O)O; d3Pal = N[C@H](Cc1cccnc1)C(=O)O; Cha = N[C@@H](CC1CCCCC1)C(=O)O; azaGly = NNC(=O)O

Tests used:
KiSS-1 receptor [1] = target: T1, KiSS-1 receptor (Homo sapiens, UniProt Q969F8); experiment: Binding affinity to human KISS1R expressed in CHO cell membranes
T1 sequence (Q969F8 whole entry): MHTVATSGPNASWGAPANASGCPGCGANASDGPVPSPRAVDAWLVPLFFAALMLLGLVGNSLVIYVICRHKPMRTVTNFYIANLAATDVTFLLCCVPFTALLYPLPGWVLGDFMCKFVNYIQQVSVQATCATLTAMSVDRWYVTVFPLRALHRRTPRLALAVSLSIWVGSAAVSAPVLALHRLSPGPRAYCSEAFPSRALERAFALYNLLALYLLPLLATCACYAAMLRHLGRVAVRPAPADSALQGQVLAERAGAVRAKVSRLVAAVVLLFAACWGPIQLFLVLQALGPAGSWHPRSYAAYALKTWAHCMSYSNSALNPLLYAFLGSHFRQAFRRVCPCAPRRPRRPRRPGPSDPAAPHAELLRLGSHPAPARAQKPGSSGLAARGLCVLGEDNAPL

KiSS-1 receptor [2] = target: KiSS-1 receptor (Rattus norvegicus, UniProt Q924U1); experiment: Binding affinity to rat KISS1R
Sequence of KiSS-1 receptor (Rattus norvegicus, UniProt Q924U1) (Q924U1 whole entry): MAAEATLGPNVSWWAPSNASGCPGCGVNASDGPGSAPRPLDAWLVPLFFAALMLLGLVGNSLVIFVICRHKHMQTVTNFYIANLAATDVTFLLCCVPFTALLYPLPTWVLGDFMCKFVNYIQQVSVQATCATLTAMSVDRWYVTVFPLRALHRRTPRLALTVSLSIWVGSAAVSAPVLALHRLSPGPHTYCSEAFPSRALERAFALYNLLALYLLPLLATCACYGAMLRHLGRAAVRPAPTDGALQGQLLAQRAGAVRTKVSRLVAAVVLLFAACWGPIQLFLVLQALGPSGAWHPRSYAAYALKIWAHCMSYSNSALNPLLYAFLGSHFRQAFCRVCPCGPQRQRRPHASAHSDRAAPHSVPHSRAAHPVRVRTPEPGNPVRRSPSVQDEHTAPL

KiSS-1 receptor [3] = target: T1, KiSS-1 receptor; experiment: Agonist activity at recombinant human KISS1R expressed in CHO cells assessed as intracellular calcium mobilization incubated for 30 mins at 37 degC and 30 mins at room temperature by Fluo-4 NW staining-based FLIPR assay relative to Metastin (45 to 54); format: functional, cell-based
How it was run: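 CHO cells stably expressing human KISS1R seeded at 15,000 cells/well, cultured 24 h, then loaded with Fluo-4 Direct in HBSS with 4 mM probenecid and 0.1% BSA (30 min 37 °C, 30 min room temperature). Compounds from 10 µM DMSO stocks diluted in sample buffer and added. Fluorescence read for 2 min at 2 s intervals. Peak counts give agonist activity. EC50 expressed as ratio to metastin(45-54).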

Compound | Ki (KiSS-1 receptor [1]; cho) | Ki (KiSS-1 receptor [1]) | Ki (KiSS-1 receptor [2]) | fold change (FC) (KiSS-1 receptor [3])
CNC(N)=NCCC[C@H](NC(=O)[C@H](CC(C)C)NC(=O)CNC(=O)[C@H](Cc1ccccc1)NC(=O)[C@H](CO)NC(=O)[C@H](CC(N)=O)NC(=O)[C@H](Cc1c[nH]c2ccccc12)NC(=O)[C@H](CC(N)=O)NC(=O)[C@H](N)Cc1ccc(O)cc1)C(=O)N[C@@H](Cc1ccccc1)C(N)=O | 0.046 nM | – | – | –
CNC(N)=NCCC[C@H](NC(=O)[C@H](CC(C)C)NC(=O)NNC(=O)[C@H](Cc1ccccc1)NC(=O)[C@H](CO)NC(=O)[C@H](CC(N)=O)NC(=O)[C@H](Cc1ccncc1)NC(=O)[C@H](CC(N)=O)NC(=O)[C@H](N)Cc1ccc(O)cc1)C(=O)N[C@@H](Cc1ccccc1)C(N)=O | – | 0.12 nM | 0.12 nM | –
CNC(N)=NCCC[C@H](NC(=O)[C@H](CC(C)C)NC(=O)NNC(=O)[C@H](Cc1ccccc1)NC(=O)[C@H](CO)NC(=O)[C@H](CC(N)=O)NC(=O)[C@@H](Cc1ccncc1)NC(=O)[C@H](CC(N)=O)NC(=O)[C@H](N)Cc1ccc(O)cc1)C(=O)N[C@@H](Cc1ccccc1)C(N)=O | – | 0.12 nM | 0.12 nM | –
CNC(N)=NCCC[C@H](NC(=O)[C@H](CC(C)C)NC(=O)NNC(=O)[C@H](Cc1ccccc1)NC(=O)[C@H](CO)NC(=O)[C@H](CC(N)=O)NC(=O)[C@H](Cc1ccncc1)NC(=O)[C@@H](CC(N)=O)NC(=O)[C@@H](N)Cc1ccc(O)cc1)C(=O)N[C@@H](Cc1ccccc1)C(N)=O | – | 0.21 nM | 0.16 nM | –
CNC(N)=NCCC[C@H](NC(=O)[C@H](CC(C)C)NC(=O)NNC(=O)[C@H](Cc1ccccc1)NC(=O)[C@H](CO)NC(=O)[C@H](CC(N)=O)NC(=O)[C@H](Cc1ccccc1)NC(=O)[C@H](N)Cc1cccnc1)C(=O)N[C@@H](Cc1ccccc1)C(N)=O | – | 0.2 nM | 0.28 nM | –
CNC(N)=NCCC[C@H](NC(=O)[C@H](CC(C)C)NC(=O)NNC(=O)[C@H](Cc1ccccc1)NC(=O)[C@H](CO)NC(=O)[C@H](CC(N)=O)NC(=O)[C@H](Cc1ccncc1)NC(=O)[C@@H](CC(N)=O)NC(=O)[C@H](N)Cc1ccc(O)cc1)C(=O)N[C@@H](Cc1ccccc1)C(N)=O | – | 0.11 nM | 0.095 nM | –
CNC(=N)NCCC[C@H](NC(=O)[C@H](CC(C)C)NC(=O)NNC(=O)[C@H](Cc1ccccc1)NC(=O)[C@H](CO)NC(=O)[C@H](CC(N)=O)NC(=O)[C@H](Cc1c[nH]c2ccccc12)NC(=O)[C@H](CC(N)=O)NC(=O)[C@H](N)Cc1cccnc1)C(=O)N[C@@H](Cc1ccccc1)C(N)=O (H-[d3Pal]NWNSF[azaGly]L[Arg(Me)]F-NH2) | – | 0.12 nM | 0.14 nM | 2.3
CNC(=N)NCCC[C@H](NC(=O)[C@H](CC(C)C)NC(=O)NNC(=O)[C@H](Cc1ccccc1)NC(=O)[C@H](CO)NC(=O)[C@H](CC(N)=O)NC(=O)[C@H](CC1CCCCC1)NC(=O)[C@@H](CC(N)=O)NC(=O)[C@H](N)Cc1cccnc1)C(=O)N[C@@H](Cc1ccccc1)C(N)=O (H-[d3Pal][dN][Cha]NSF[azaGly]L[Arg(Me)]F-NH2) | – | 0.2 nM | 0.18 nM | 10
CNC(=N)NCCC[C@H](NC(=O)[C@H](CC(C)C)NC(=O)NNC(=O)[C@H](Cc1ccccc1)NC(=O)[C@H](CO)NC(=O)[C@H](CC(N)=O)NC(=O)[C@H](Cc1c[nH]c2ccccc12)NC(=O)[C@H](CC(N)=O)NC(=O)[C@@H](C)N)C(=O)N[C@@H](Cc1ccccc1)C(N)=O (H-[dA]NWNSF[azaGly]L[Arg(Me)]F-NH2) | – | 0.51 nM | 0.52 nM | 4.9
CC[C@H](C)[C@H](NC(=O)[C@H](N)Cc1ccc(O)cc1)C(=O)N[C@@H](CC(N)=O)C(=O)N[C@@H](CO)C(=O)N[C@@H](Cc1ccccc1)C(=O)NNC(=O)N[C@@H](CC(C)C)C(=O)N[C@@H](CCCNC(=N)NC)C(=O)N[C@@H](Cc1ccccc1)C(N)=O (H-[dY]INSF[azaGly]L[Arg(Me)]F-NH2) | – | 0.12 nM | 0.13 nM | 14
CNC(N)=NCCC[C@H](NC(=O)[C@H](CC(C)C)NC(=O)NNC(=O)[C@H](Cc1ccccc1)NC(=O)[C@H](CO)NC(=O)[C@H](CC(N)=O)NC(=O)[C@H](CO)NC(=O)[C@H](N)Cc1ccc(O)cc1)C(=O)N[C@@H](Cc1ccccc1)C(N)=O (H-[dY]SNSF[azaGly]L[Arg(Me)]F-NH2) | – | 0.21 nM | 0.3 nM | –
CNC(=N)NCCC[C@H](NC(=O)[C@H](CC(C)C)NC(=O)NNC(=O)[C@H](Cc1ccccc1)NC(=O)[C@H](CO)NC(=O)[C@H](CC(N)=O)NC(=O)[C@H](CO)NC(=O)[C@H](N)Cc1ccc(O)cc1)C(=O)N[C@@H](Cc1ccccc1)C(N)=O (H-[dY]SNSF[azaGly]L[Arg(Me)]F-NH2) | – | – | – | 61
CNC(=N)NCCC[C@H](NC(=O)[C@H](CC(C)C)NC(=O)NNC(=O)[C@H](Cc1ccccc1)NC(=O)[C@H](CO)NC(=O)[C@H](CC(N)=O)NC(=O)[C@@H](NC(=O)[C@H](N)Cc1ccc(O)cc1)[C@@H](C)O)C(=O)N[C@@H](Cc1ccccc1)C(N)=O (H-[dY]TNSF[azaGly]L[Arg(Me)]F-NH2) | – | 0.2 nM | 0.24 nM | 8.9
CNC(=N)NCCC[C@H](NC(=O)[C@H](CC(C)C)NC(=O)NNC(=O)[C@H](Cc1ccccc1)NC(=O)[C@H](CO)NC(=O)[C@H](CC(N)=O)NC(=O)[C@H](Cc1ccc2ccccc2c1)NC(=O)[C@H](N)Cc1ccc(O)cc1)C(=O)N[C@@H](Cc1ccccc1)C(N)=O (H-[dY][2Nal]NSF[azaGly]L[Arg(Me)]F-NH2) | – | – | – | 6.4
CNC(=N)NCCC[C@H](NC(=O)[C@H](CC(C)C)NC(=O)NNC(=O)[C@H](Cc1ccccc1)NC(=O)[C@H](CO)NC(=O)[C@H](CC(N)=O)NC(=O)[C@H](Cc1ccccc1)NC(=O)[C@@H](CC(N)=O)NC(=O)[C@H](N)Cc1ccc(O)cc1)C(=O)N[C@@H](Cc1ccccc1)C(N)=O (H-[dY][dN]FNSF[azaGly]L[Arg(Me)]F-NH2) | – | – | – | 1.5

Other lines, results leading:

Ki (KiSS-1 receptor [1]; cho) | Ki (KiSS-1 receptor [1]) | Ki (KiSS-1 receptor [2]) | fold change (FC) (KiSS-1 receptor [3]) | Compound
– | 0.078 nM | – | – | CNC(N)=NCCC[C@H](NC(=O)[C@H](CC(C)C)NC(=O)NNC(=O)[C@H](Cc1ccccc1)NC(=O)[C@H](CO)NC(=O)[C@H](CC(N)=O)NC(=O)[C@@H](Cc1c[nH]c2ccccc12)NC(=O)[C@H](CC(N)=O)NC(=O)[C@H](N)Cc1ccc(O)cc1)C(=O)N[C@@H](Cc1ccccc1)C(N)=O
– | 0.086 nM | 0.15 nM | – | CNC(N)=NCCC[C@H](NC(=O)[C@H](CC(C)C)NC(=O)NNC(=O)[C@H](Cc1ccccc1)NC(=O)[C@H](CO)NC(=O)[C@H](CC(N)=O)NC(=O)[C@H](Cc1ccccc1)NC(=O)[C@H](N)Cc1ccc(O)cc1)C(=O)N[C@@H](Cc1ccccc1)C(N)=O
– | 0.11 nM | 0.13 nM | – | CNC(N)=NCCC[C@H](NC(=O)[C@H](CC(C)C)NC(=O)NNC(=O)[C@H](Cc1ccccc1)NC(=O)[C@H](CO)NC(=O)[C@H](CC(N)=O)NC(=O)[C@H](Cc1c[nH]c2ccccc12)NC(=O)[C@H](N)Cc1cccnc1)C(=O)N[C@@H](Cc1ccccc1)C(N)=O
– | 0.045 nM | – | 1.7 | CC(C)C[C@H](NC(=O)NNC(=O)[C@H](Cc1ccccc1)NC(=O)[C@H](CO)NC(=O)[C@H](CC(N)=O)NC(=O)[C@H](Cc1c[nH]c2ccccc12)NC(=O)[C@H](CC(N)=O)NC(=O)[C@@H](N)Cc1ccc(O)cc1)C(=O)N[C@@H](CCCNC(=N)N)C(=O)N[C@@H](Cc1ccccc1)C(N)=O
– | 0.062 nM | – | 2.6 | CNC(=N)NCCC[C@H](NC(=O)[C@H](CC(C)C)NC(=O)NNC(=O)[C@H](Cc1ccccc1)NC(=O)[C@H](CO)NC(=O)[C@H](CC(N)=O)NC(=O)[C@H](Cc1c[nH]c2ccccc12)NC(=O)[C@@H](CC(N)=O)NC(=O)[C@H](N)Cc1ccc(O)cc1)C(=O)N[C@@H](Cc1ccccc1)C(N)=O
– | 0.086 nM | 0.093 nM | – | CNC(N)=NCCC[C@H](NC(=O)[C@H](CC(C)C)NC(=O)NNC(=O)[C@H](Cc1ccccc1)NC(=O)[C@H](CO)NC(=O)[C@H](CC(N)=O)NC(=O)[C@H](Cc1c[nH]c2ccccc12)NC(=O)[C@@H](CO)NC(=O)[C@H](N)Cc1ccc(O)cc1)C(=O)N[C@@H](Cc1ccccc1)C(N)=O
– | 0.033 nM | 0.043 nM | 6.2 | CNC(=N)NCCC[C@H](NC(=O)[C@H](CC(C)C)NC(=O)NNC(=O)[C@H](Cc1ccccc1)NC(=O)[C@H](CO)NC(=O)[C@H](CC(N)=O)NC(=O)[C@H](Cc1c[nH]c2ccccc12)NC(=O)[C@@H](Cc1cnc[nH]1)NC(=O)[C@H](N)Cc1ccc(O)cc1)C(=O)N[C@@H](Cc1ccccc1)C(N)=O
– | 0.032 nM | 0.051 nM | – | CNC(N)=NCCC[C@H](NC(=O)[C@H](CC(C)C)NC(=O)NNC(=O)[C@H](Cc1ccccc1)NC(=O)[C@H](CO)NC(=O)[C@H](CC(N)=O)NC(=O)[C@H](Cc1ccc2ccccc2c1)NC(=O)[C@H](N)Cc1ccc(O)cc1)C(=O)N[C@@H](Cc1ccccc1)C(N)=O (H-[dY][2Nal]NSF[azaGly]L[Arg(Me)]F-NH2)
– | 0.055 nM | 0.076 nM | 17 | CNC(=N)NCCC[C@H](NC(=O)[C@H](CC(C)C)NC(=O)NNC(=O)[C@H](Cc1ccccc1)NC(=O)[C@H](CO)NC(=O)[C@H](CC(N)=O)NC(=O)[C@H](CC1CCCCC1)NC(=O)[C@@H](CC(N)=O)NC(=O)[C@H](N)Cc1ccc(O)cc1)C(=O)N[C@@H](Cc1ccccc1)C(N)=O (H-[dY][dN][Cha]NSF[azaGly]L[Arg(Me)]F-NH2)
– | 0.065 nM | 0.11 nM | 4.5 | CNC(=N)NCCC[C@H](NC(=O)[C@H](CC(C)C)NC(=O)NNC(=O)[C@H](Cc1ccccc1)NC(=O)[C@H](CO)NC(=O)[C@H](CC(N)=O)NC(=O)[C@@H](Cc1c[nH]c2ccccc12)NC(=O)[C@H](N)Cc1ccc(O)cc1)C(=O)N[C@@H](Cc1ccccc1)C(N)=O (H-[dY][dW]NSF[azaGly]L[Arg(Me)]F-NH2)
– | 0.039 nM | – | – | CC(C)C[C@H](NC(=O)CNC(=O)[C@H](Cc1ccccc1)NC(=O)[C@H](CO)NC(=O)[C@H](CC(N)=O)NC(=O)[C@H](Cc1c[nH]c2ccccc12)NC(=O)[C@H](CC(N)=O)NC(=O)[C@@H](N)Cc1ccc(O)cc1)C(=O)N[C@@H](CCCNC(=N)N)C(=O)N[C@@H](Cc1ccccc1)C(N)=O [KISSPEPTIN-10]
